Experimental data: ChEMBL document CHEMBL1268908, “Design, synthesis, radiolabeling, and in vivo evaluation of carbon-11 labeled N-[2-[4-(3-cyanopyridin-2-yl)piperazin-1-yl]ethyl]-3-methoxybenzamide, a potential positron emission tomography tracer for the dopamine D(4) receptors” (J Med Chem, 2010)

Experiments:
Assay type in all cases: ADME, organism-based, Macaca mulatta
[1] = Biodistribution in rhesus monkey entorhinal cortex at 150.3 MBq, iv after 41 mins; conditions: in vivo
In short: (§1)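 Single male rhesus monkey anesthetized with ketamine 10 mg/kg im, head fixed. Attenuation correction by 20 min 68Ge-68Ga transmission scan. [11C]-tracer in saline (pH 7.4) given iv, specific radioactivity 2.9 TBq/μmol at injection. Dynamic 3D PET emission scan over 90 min in frames of 0.5 to 5 min. MRI T1 images used to define VOIs. Uptake expressed as […].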

[2] = Biodistribution in rhesus monkey cerebellum at 150.3 MBq, iv after 5.5 mins; conditions: in vivo
In short: (§2)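 Male rhesus monkey under ketamine (10 mg/kg im) with head fixation. After a 20 min 68Ge-68Ga transmission scan, the [11C]-labelled tracer in saline (pH 7.4) was injected iv, at 2.9 TBq/μmol specific radioactivity at injection. A dynamic 3D PET scan followed over 90 min (6×0.5, 7×1, 20×2, 8×5 min frames). Regions were defined on T1-weighted 1.5 T MRI, and uptake is given as %ID/mL.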

Hippocampus [3] = experiment: Biodistribution in rhesus monkey hippocampus at 150.3 MBq, iv after 2.75 mins; conditions: in vivo, 165 s; in short: as §1
[4] = Biodistribution in rhesus monkey occipital lobe at 150.3 MBq, iv after 77.5 mins; conditions: in vivo
[5] = Biodistribution in rhesus monkey retina at 150.3 MBq, iv after 82.5 mins; conditions: in vivo, 1.375 h
Striatum [6] = experiment: Biodistribution in rhesus monkey striatum at 150.3 MBq, iv after 2.75 mins; conditions: in vivo, 165 s
[7] = Biodistribution in rhesus monkey entorhinal cortex at 150.3 MBq, iv after 15 mins; conditions: in vivo, 0.25 h; in short: as §1
[8] = Biodistribution in rhesus monkey entorhinal cortex at 150.3 MBq, iv after 13 mins; conditions: in vivo; in short: as §1
Hippocampus [9] = experiment: Biodistribution in rhesus monkey hippocampus […], iv after 17 mins; conditions: in vivo, in the assay text read “150.3 MBq” for “170.3 MBq”
In short: (§3)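 Male rhesus monkey under ketamine 10 mg/kg im, head fixed; 20 min 68Ge-68Ga transmission scan, then 90 min dynamic 3D PET (6×0.5, 7×1, 20×2, 8×5 min frames) after iv [11C]-labelled tracer in saline, specific radioactivity about 2.9 TBq/μmol at injection. Regions defined on T1-weighted MRI; uptake expressed as % injected dose per mL.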

[10] = Biodistribution in rhesus monkey cerebellum at 150.3 MBq, iv after 57.5 mins; conditions: in vivo; in short: as §2
Hippocampus [11] = experiment: Biodistribution in rhesus monkey hippocampus at 150.3 MBq, iv after 39 mins; conditions: in vivo, 0.65 h; in short: as §3
[12] = Biodistribution in rhesus monkey cerebellum at 150.3 MBq, iv after 1.25 mins; conditions: in vivo, 75 s; in short: as §2
[13] = Biodistribution in rhesus monkey occipital lobe at 150.3 MBq, iv after 23 mins; conditions: in vivo; in short: as §3
[14] = Biodistribution in rhesus monkey retina at 150.3 MBq, iv after 41 mins; conditions: in vivo
[15] = Biodistribution in rhesus monkey cingulate cortex at 150.3 MBq, iv after 15 mins; conditions: in vivo, 0.25 h; in short: as §2
[16] = Biodistribution in rhesus monkey cingulate cortex at 150.3 MBq, iv after 2.25 mins; conditions: in vivo, 135 s; in short: as §2
Hippocampus [17] = experiment: Biodistribution in rhesus monkey hippocampus at 150.3 MBq, iv after 0.25 mins; conditions: in vivo, 15 s; in short: as §1
Hippocampus [18] = experiment: Biodistribution in rhesus monkey hippocampus at 150.3 MBq, iv after 1.75 mins; conditions: in vivo, 105 s; in short: as §1
[19] = Biodistribution in rhesus monkey occipital lobe at 150.3 MBq, iv after 1.25 mins; conditions: in vivo, 75 s; in short: as §3
Striatum [20] = experiment: Biodistribution in rhesus monkey striatum at 150.3 MBq, iv after 4.5 mins; conditions: in vivo, 0.075 h
[21] = Biodistribution in rhesus monkey cingulate cortex at 150.3 MBq, iv after 13 mins; conditions: in vivo; in short: as §2
[22] = Biodistribution in rhesus monkey cingulate cortex at 150.3 MBq, iv after 25 mins; conditions: in vivo; in short: as §2
[23] = Biodistribution in rhesus monkey retina at 150.3 MBq, iv after 45 mins; conditions: in vivo, 0.75 h
Hippocampus [24] = experiment: Biodistribution in rhesus monkey hippocampus at 150.3 MBq, iv after 9.5 mins; conditions: in vivo; in short: as §3
[25] = Biodistribution in rhesus monkey cingulate cortex at 150.3 MBq, iv after 37 mins; conditions: in vivo; in short: as §2
[26] = Biodistribution in rhesus monkey cerebellum at 150.3 MBq, iv after 21 mins; conditions: in vivo, 0.35 h; in short: as §2
[27] = Biodistribution in rhesus monkey occipital lobe at 150.3 MBq, iv after 41 mins; conditions: in vivo
In short: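 A male rhesus monkey was anaesthetised with ketamine 10 mg/kg im and placed in a head fixation device. A 20 min 68Ge-68Ga transmission scan was run for attenuation correction. Radiotracer in saline (pH 7.4) was given iv, about 52 pmol (18 ng), at 2.9 TBq/μmol at injection. A dynamic 3D PET scan followed for 90 min. Regional VOIs were defined on a T1-weighted MRI, with uptake expressed as %ID/mL.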

[28] = Biodistribution in rhesus monkey occipital lobe at 150.3 MBq, iv after 67.5 mins; conditions: in vivo, 1.125 h
Hippocampus [29] = experiment: Biodistribution in rhesus monkey hippocampus at 150.3 MBq, iv after 8.5 mins; conditions: in vivo; in short: as §3
[30] = Biodistribution in rhesus monkey entorhinal cortex at 150.3 MBq, iv after 0.75 mins; conditions: in vivo, 45 s; in short: as §1
Hippocampus [31] = experiment: Biodistribution in rhesus monkey hippocampus at 150.3 MBq, iv after 6.5 mins; conditions: in vivo; in short: as §3
[32] = Biodistribution in rhesus monkey cingulate cortex at 150.3 MBq, iv after 49 mins; conditions: in vivo; in short: as §1
Hippocampus [33] = experiment: Biodistribution in rhesus monkey hippocampus at 150.3 MBq, iv after 45 mins; conditions: in vivo, 0.75 h; in short: as §3
Striatum [34] = experiment: Biodistribution in rhesus monkey striatum at 150.3 MBq, iv after 3.5 mins; conditions: in vivo
[35] = Biodistribution in rhesus monkey occipital lobe at 150.3 MBq, iv after 87.5 mins; conditions: in vivo
Striatum [36] = experiment: Biodistribution in rhesus monkey striatum at 150.3 MBq, iv after 77.5 mins; conditions: in vivo
[37] = Biodistribution in rhesus monkey entorhinal cortex at 150.3 MBq, iv after 2.75 mins; conditions: in vivo, 165 s; in short: as §1
Striatum [38] = experiment: Biodistribution in rhesus monkey striatum at 150.3 MBq, iv after 67.5 mins; conditions: in vivo, 1.125 h
[39] = Biodistribution in rhesus monkey retina at 150.3 MBq, iv after 72.5 mins; conditions: in vivo
[40] = Biodistribution in rhesus monkey cingulate cortex at 150.3 MBq, iv after 27 mins; conditions: in vivo, 0.45 h; in short: as §2
[41] = Biodistribution in rhesus monkey entorhinal cortex at 150.3 MBq, iv after 67.5 mins; conditions: in vivo, 1.125 h; in short: as §1
[42] = Biodistribution in rhesus monkey occipital lobe at 150.3 MBq, iv after 8.5 mins; conditions: in vivo
[43] = Biodistribution in rhesus monkey entorhinal cortex at 150.3 MBq, iv after 19 mins; conditions: in vivo; in short: as §1
[44] = Biodistribution in rhesus monkey cerebellum at 150.3 MBq, iv after 23 mins; conditions: in vivo; in short: as §2

A Drug uptake [1] of 11.877 kBq/ml, a Drug uptake [2] of 33.43 kBq/ml and a Drug uptake (Hippocampus [3]) of 47.34 kBq/ml were found for [11CH3]Oc1cccc(C(=O)NCCN2CCN(c3ncccc3C#N)CC2)c1 in this work. The Drug uptake [4] was 8.127 kBq/ml, the Drug uptake [5] was 52.3 kBq/ml and the Drug uptake (Striatum [6]) was 50.12 kBq/ml. The Drug uptake [7] was 22.26 kBq/ml, the Drug uptake [8] was 22.48 kBq/ml and the Drug uptake (Hippocampus [9]) was 19.15 kBq/ml. The Drug uptake [10] was 9.179 kBq/ml, the Drug uptake (Hippocampus [11]) was 12.1253 kBq/ml and the Drug uptake [12] was 51.01 kBq/ml. The Drug uptake [13] was 15.16 kBq/ml, the Drug uptake [14] was 57.19 kBq/ml and the Drug uptake [15] was 20.1 kBq/ml. It also gave a Drug uptake [16] of 50.61 kBq/ml, a Drug uptake (Hippocampus [17]) of 39.52 kBq/ml and a Drug uptake (Hippocampus [18]) of 50.86 kBq/ml. It also gave a Drug uptake [19] of 55.16 kBq/ml, a Drug uptake (Striatum [20]) of 42.26 kBq/ml and a Drug uptake [21] of 22.54 kBq/ml. The Drug uptake [22] was 16.82 kBq/ml, the Drug uptake [23] was 56.64 kBq/ml and the Drug uptake (Hippocampus [24]) was 30.28 kBq/ml. The Drug uptake [25] was 11.95 kBq/ml, the Drug uptake [26] was 16.76 kBq/ml and the Drug uptake [27] was 9.836 kBq/ml. The Drug uptake [28] was 7.697 kBq/ml, the Drug uptake (Hippocampus [29]) was 30.9853 kBq/ml and the Drug uptake [30] was 36.57 kBq/ml. The Drug uptake (Hippocampus [31]) was 37.33 kBq/ml, the Drug uptake [32] was 10.6 kBq/ml and the Drug uptake (Hippocampus [33]) was 10.64 kBq/ml. It also gave a Drug uptake (Striatum [34]) of 46.0188 kBq/ml, a Drug uptake [35] of 7.721 kBq/ml and a Drug uptake (Striatum [36]) of 8.262 kBq/ml. For the same molecule, the Drug uptake [37] was 41.01 kBq/ml, the Drug uptake (Striatum [38]) was 9.576 kBq/ml and the Drug uptake [39] was 51.43 kBq/ml. The Drug uptake [40] was 15.6843 kBq/ml, the Drug uptake [41] was 7.481 kBq/ml and the Drug uptake [42] was 25.53 kBq/ml. The Drug uptake [43] was 21.93 kBq/ml and the Drug uptake [44] was 16.31 kBq/ml.
